Reference: PubChem BioAssay
Values without a mark were called inactive.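 Rule for the calls, unless noted: active = viability increase at or above a cutoff of the median across tested compounds plus 3 SD (cut at about 8.5% in these data, passing the limit was not always enough); inconclusive = some gains above the cutoff, reason not given; inactive = the rest.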

Experiment: Restrictive medium S. cerevisiae growth inhibition, OD615, pilot screen of yeast lifespan reduction project, restrictive growth control (AID 706;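 active = growth inhibition above a set limit, 3 SD over mean compound inhibition, in both replicates, cut at about 43% in these data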;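 note: modified DeaD lifespan yeast strain shifted to restrictive glucose medium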)
Conditions: OD615, 48 h, at 10 µM, hits give high values
Summary of the method: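 System: Engineered S. cerevisiae DeaD strain | Detection: OD615 | Buffer or medium: CSMM-D glucose medium | Doses: 10 µM compound, 0.25% DMSO | Timing: 4 h pre-growth plus 48 h compound exposure, 30 °C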

| Structure (SMILES) | growth inhibition [%] |
| --- | --- |
| COc1ccccc1NC1C=CS(=O)(=O)C1 (stereo not given) | 0.12 |
| COc1ccccc1CNC(=O)c1cnc2sccn2c1=O | -12.4 |
| CCOc1ccccc1N1C(=O)c2cccnc2C1=O | 7.41 |
| COc1ccc(NC(=O)c2c(-c3ccccc3)noc2C)c(OC)c1 | -30.3 |
| COc1ccc(NC(=O)C2CCCN(S(=O)(=O)c3cccc4cccnc34)C2)cc1 (stereo not given) | 4.72 |
| COCCCNC(=O)c1cc2c(-c3ccc(Cl)cc3)nn(C)c2s1 | 1.75 |
| CSc1nnc(NC(=O)c2cc3ccccc3oc2=O)s1 | -6.74 |
| CCC(CC)C(=O)Nc1cc(=O)n(C)c(=O)n1C | 8.82 |
| CNc1nc(C)nc(-c2ccccc2O)n1 | 7.31 |
| Cc1ccc(C)c(NC(=O)CS(=O)(=O)c2cn(C)c3ccccc23)c1 | 2.97 |
| CC1(C)Cc2c(sc3c2c(=N)n(Cc2ccco2)c(=O)n3Cc2ccc(Cl)cc2)CO1 | 6.14 |
| CCOC(=O)c1sc(NC(=O)COC(=O)c2ccco2)nc1C | -12.7 |
| CN(C)CCNC(=O)c1cc2cc(Br)ccc2oc1=O | -8.59 |
| Cn1c2c(c(=O)n(C)c1=O)C1c3ccccc3OCC1C(C)(C)O2 (stereo not given) | -19.5 |
| Cc1onc(-c2ccccc2Cl)c1C(=O)Nc1ccc(S(=O)(=O)N2CCCC2)cc1 | 9.99 |
| COc1ccc(C2C(C(=O)NCc3cccnc3)c3ccccc3C(=O)N2C)cc1OC (stereo not given) | -13.9 |
| CC(=O)c1c(C)cc(C)c(CSc2nc(C)cc(=O)[nH]2)c1C | 19.8 |
| CCOC(=O)C1CCCN(C(=O)Cn2nc(CC)n3c(cc4sccc43)c2=O)C1 (stereo not given) | -9.06 |
| CCCCN(C)C(=O)C(Cc1ccccc1)NS(=O)(=O)c1ccc2c(c1)CCC(=O)N2 (stereo not given) | -11.7 |
| CC(C)Sc1nnc(Cn2c(=O)sc3ccccc32)n1-c1ccccc1 | -10.2 |

| Structure (SMILES) | growth inhibition [%] |
| --- | --- |
| Cc1csc(C(C#N)C(=O)c2cc3ccccc3o2)n1 (stereo not given) | -8.8 |
| O=C(O)c1ccc(Cl)c2c1C1C=CCC1C(c1ccccn1)N2 (stereo not given) | 8.06 |
| CCCCOC(=O)Nc1ccccc1C(N)=O | -13 |
| CCOC(=O)C1CCCN(C(=O)Cn2nc(Cc3cccnc3)c3ccccc3c2=O)C1 (stereo not given) | -7.92 |
| CCN1C(=O)c2ccccc2S(=O)c2ccc(C(=O)NCCCN3CCCC3=O)cc21 (stereo not given) | -6.62 |
| CCCCCOC(=O)NCC(O)c1ccccc1 (stereo not given) | -8.97 |
| O=C(NCC(c1ccc(F)cc1)N1CCOCC1)c1ccc(Br)o1 (stereo not given) | -13.2 |
| CCOC(=O)N1CCC(N2CC34C=CC(O3)C(C(=O)Nc3ccc(C)cc3)C4C2=O)CC1 (stereo not given) | -0.16 |
| O=C(CSc1cn(Cc2ccccc2)c2ccccc12)Nc1nccs1 | 3.57 |
| O=C(CN1CCN(c2ncccn2)CC1)N1CCN(C(c2ccccc2)c2ccccc2)CC1 | -2.38 |
| CCOC(=O)N1CCC(NC(=O)c2cc3ccccn3n2)CC1 | 1.79 |
| O=P(O)(CCc1ccccn1)CN1CCOCC1 | -15.6 |
| CCCc1cc(C(=O)Nc2cc(OC)c(Cl)cc2OC)no1 | 4.3 |
| CCN(CC)C(=O)CCCOc1ccc(Cl)cc1Cl | -0.045 |
| CCOC(=O)c1ccc(NC(=O)C2C3C=CC(C3)C2C(=O)O)cc1 (stereo not given) | 5.33 |
| Cc1ccc(C2=[N+]([O-])C3(CCCCC/C3=N\O)N(O)C2(C)C)o1 (stereo not given) | -2.15 |
| Cc1ccc(N(C)C(=O)N2CCN(S(=O)(=O)c3ccc(C)cc3)CC2)cc1 | -7.74 |
| COc1ccc(OC)c(NC(=O)Cn2cnc3c(cnn3-c3ccccc3)c2=O)c1 | 7.43 |
| CC1CCCCC1NC(=O)CCS(=O)(=O)c1cccc2nonc12 (stereo not given) | 2.68 |
| O=C(NCCSCc1ccco1)c1ccc(CN2CCOCC2)cc1 | -27 |

Experiment: viability gain of MRP-1-high H69AR cells under doxorubicin, pilot screen, MRP-1 activator project, CellTiter-Glo, duplicate (AID 807);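 note: compound pretreatment 18-22 h then 72 h combined with doxorubicin; 0% = doxorubicin alone and 100% = vehicle without doxorubicin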
Conditions: H69AR viability with doxorubicin, CellTiter-Glo luminescence; at 10 µM; hits give high values

| Structure (SMILES) | viability increase [%] |
| --- | --- |
| COc1ccccc1NC1C=CS(=O)(=O)C1 (stereo not given) | -2.42 |
| COc1ccccc1CNC(=O)c1cnc2sccn2c1=O | -2.45 |
| CCOc1ccccc1N1C(=O)c2cccnc2C1=O | -1.2 |
| COc1ccc(NC(=O)c2c(-c3ccccc3)noc2C)c(OC)c1 | -1.79 |
| COc1ccc(NC(=O)C2CCCN(S(=O)(=O)c3cccc4cccnc34)C2)cc1 (stereo not given) | -0.46 |
| COCCCNC(=O)c1cc2c(-c3ccc(Cl)cc3)nn(C)c2s1 | -6.69 |
| CSc1nnc(NC(=O)c2cc3ccccc3oc2=O)s1 | -2.29 |
| CCC(CC)C(=O)Nc1cc(=O)n(C)c(=O)n1C | -0.82 |
| CNc1nc(C)nc(-c2ccccc2O)n1 | -0.19 |
| Cc1ccc(C)c(NC(=O)CS(=O)(=O)c2cn(C)c3ccccc23)c1 | -0.69 |
| CC1(C)Cc2c(sc3c2c(=N)n(Cc2ccco2)c(=O)n3Cc2ccc(Cl)cc2)CO1 | -4.55 |
| CCOC(=O)c1sc(NC(=O)COC(=O)c2ccco2)nc1C | -6.43 |
| CN(C)CCNC(=O)c1cc2cc(Br)ccc2oc1=O | -2.26 |
| Cn1c2c(c(=O)n(C)c1=O)C1c3ccccc3OCC1C(C)(C)O2 (stereo not given) | -2.46 |
| Cc1onc(-c2ccccc2Cl)c1C(=O)Nc1ccc(S(=O)(=O)N2CCCC2)cc1 | -2.15 |
| COc1ccc(C2C(C(=O)NCc3cccnc3)c3ccccc3C(=O)N2C)cc1OC (stereo not given) | -0.88 |
| CC(=O)c1c(C)cc(C)c(CSc2nc(C)cc(=O)[nH]2)c1C | 0.08 |
| CCOC(=O)C1CCCN(C(=O)Cn2nc(CC)n3c(cc4sccc43)c2=O)C1 (stereo not given) | -0.92 |
| CCCCN(C)C(=O)C(Cc1ccccc1)NS(=O)(=O)c1ccc2c(c1)CCC(=O)N2 (stereo not given) | -2.47 |
| CC(C)Sc1nnc(Cn2c(=O)sc3ccccc32)n1-c1ccccc1 | -0.05 |

| Structure (SMILES) | viability increase [%] |
| --- | --- |
| Cc1csc(C(C#N)C(=O)c2cc3ccccc3o2)n1 (stereo not given) | -0.75 |
| O=C(O)c1ccc(Cl)c2c1C1C=CCC1C(c1ccccn1)N2 (stereo not given) | -2.57 |
| CCCCOC(=O)Nc1ccccc1C(N)=O | 0.35 |
| CCOC(=O)C1CCCN(C(=O)Cn2nc(Cc3cccnc3)c3ccccc3c2=O)C1 (stereo not given) | 1.09 |
| CCN1C(=O)c2ccccc2S(=O)c2ccc(C(=O)NCCCN3CCCC3=O)cc21 (stereo not given) | -3.1 |
| CCCCCOC(=O)NCC(O)c1ccccc1 (stereo not given) | -1.52 |
| O=C(NCC(c1ccc(F)cc1)N1CCOCC1)c1ccc(Br)o1 (stereo not given) | -1.97 |
| CCOC(=O)N1CCC(N2CC34C=CC(O3)C(C(=O)Nc3ccc(C)cc3)C4C2=O)CC1 (stereo not given) | 1.43 |
| O=C(CSc1cn(Cc2ccccc2)c2ccccc12)Nc1nccs1 | 1.89 |
| O=C(CN1CCN(c2ncccn2)CC1)N1CCN(C(c2ccccc2)c2ccccc2)CC1 | -3.26 |
| CCOC(=O)N1CCC(NC(=O)c2cc3ccccn3n2)CC1 | 0.34 |
| O=P(O)(CCc1ccccn1)CN1CCOCC1 | 1.31 |
| CCCc1cc(C(=O)Nc2cc(OC)c(Cl)cc2OC)no1 | -4.41 |
| CCN(CC)C(=O)CCCOc1ccc(Cl)cc1Cl | 0.07 |
| CCOC(=O)c1ccc(NC(=O)C2C3C=CC(C3)C2C(=O)O)cc1 (stereo not given) | 0.55 |
| Cc1ccc(C2=[N+]([O-])C3(CCCCC/C3=N\O)N(O)C2(C)C)o1 (stereo not given) | -1.16 |
| Cc1ccc(N(C)C(=O)N2CCN(S(=O)(=O)c3ccc(C)cc3)CC2)cc1 | -1.03 |
| COc1ccc(OC)c(NC(=O)Cn2cnc3c(cnn3-c3ccccc3)c2=O)c1 | -0.9 |
| CC1CCCCC1NC(=O)CCS(=O)(=O)c1cccc2nonc12 (stereo not given) | -2.34 |
| O=C(NCCSCc1ccco1)c1ccc(CN2CCOCC2)cc1 | -1.57 |
